From ChEMBL document CHEMBL1127349, “6,7,8,9-Tetrahydro-N,N-di-n-propyl-3H-benzindol-8-amines. Derivatives as potent and orally active serotonin 5-HT1A receptor agonists” (J Med Chem, 1994) come the findings set out here.

Calls of active or inactive are those of the source. No cut-off for these calls is given here.

For test [1], the system named is Rattus norvegicus. In words: The concentration yielding a half maximal decrease of the DOPA was determined in rat limbic system; Partial response at 50 umol/kg. Format: functional, organism-based.
Test [2] deals with Rattus norvegicus. The test can be described thus: The concentration yielding a half maximal decrease of the 5-HTP was determined in rat brain striatum; inactive at 50 umol/kg. Format: functional, organism-based. In short, it runs like this:
(§1)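 Reserpine-pretreated (5 mg/kg sc, 18 h) male Sprague-Dawley rats, 200–300 g; compounds in saline given sc. DOPA and 5-HTP in limbic system, striatum and hemispheres measured by HPLC with electrochemical detection. Dose–response curves of 4–6 doses (n = 4) per area, fitted to variable-slope sigmoid on log data to give ED50.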

Test [3] relates to Rattus norvegicus. The test can be described thus: The concentration yielding a half maximal decrease of the 5-HTP was determined in rat brain hemispheres; inactive at 50 umol/kg. Format: functional, organism-based. In short, it runs like this:
as §1

The test system of test [4] is Rattus norvegicus. The test can be described thus: Motor activity was measured by motility testing on injecting the compound subcutaneously into rats at the dose of 12.5 uM/Kg. Format: functional. In short, it runs like this: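 Rats given reserpine 5 mg/kg sc 18 h beforehand, then test compound sc in neck (n = 4). Placed singly in photocell motility meters straight after dosing; counts recorded for 30 min, gross behaviour observed throughout. Value as counts/30 min with SEM.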

The subject of test [5] is Rattus norvegicus. The test can be described thus: The concentration yielding a half maximal decrease of the DOPA was determined in rat brain striatum; Partial response at 50 umol/kg. Format: functional, organism-based.
In test [6] the test system is Rattus norvegicus. The test can be described thus: The concentration yielding a half maximal decrease of the DOPA was determined in rat brain hemispheres; inactive at 50 umol/kg. Format: functional, organism-based. In short, it runs like this:
as §1

The subject of test [7] is Rattus norvegicus. The test can be described thus: The concentration yielding a half maximal decrease of the 5-HTP was determined in rat limbic system; Partial response at 50 umol/kg. Format: functional, organism-based. In short, it runs like this: as §1

On to `CCCN(CCC)C1CCc2cc3cc[nH]c3cc2C1` (configuration not stated), for which the ED50 result with Rattus norvegicus [1], with Rattus norvegicus [5] and in the test with Rattus norvegicus [7] was “Weak activity” in each case. For the same molecule, the ED50 entry in the test on Rattus norvegicus [2], in the test with Rattus norvegicus [3] and in the test on Rattus norvegicus [6] was “inactive” each time. Besides, the Activity in the test on Rattus norvegicus [4] was 51 Counts 30min-1.
